The record followed here is ChEMBL document CHEMBL2169759, “A new class of selective and potent 7-dehydrocholesterol reductase inhibitors” (J Med Chem, 2012).

Data set [1] addresses T1, 7-dehydrocholesterol reductase (Homo sapiens, UniProt Q9UBM7).
T1 sequence (Q9UBM7 whole entry): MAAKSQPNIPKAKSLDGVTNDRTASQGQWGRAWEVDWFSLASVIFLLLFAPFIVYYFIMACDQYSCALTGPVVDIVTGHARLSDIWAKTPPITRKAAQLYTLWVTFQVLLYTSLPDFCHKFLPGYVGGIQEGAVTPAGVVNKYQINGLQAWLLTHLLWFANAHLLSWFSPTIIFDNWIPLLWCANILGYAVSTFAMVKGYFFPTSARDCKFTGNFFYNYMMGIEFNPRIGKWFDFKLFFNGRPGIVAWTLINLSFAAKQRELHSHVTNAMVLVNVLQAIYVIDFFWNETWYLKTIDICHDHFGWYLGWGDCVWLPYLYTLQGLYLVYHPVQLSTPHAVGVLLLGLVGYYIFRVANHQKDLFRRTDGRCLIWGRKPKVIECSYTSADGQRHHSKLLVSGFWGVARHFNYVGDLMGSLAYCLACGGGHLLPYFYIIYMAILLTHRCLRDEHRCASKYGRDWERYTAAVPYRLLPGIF
As to the kind of experiment: Inhibition of […]-mediated cholesterol biosynthesis in human HL60 cells assessed as inhibition of 2-[13C]acetate after 24 hrs GC/MS analysis. Type of data set: cell-based, HL-60. The method, boiled down: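 Whole-cell cholesterol synthesis in HL-60 cells, 24 h with inhibitor and sodium 2-¹³C-acetate; six concentrations plus blank, in triplicate. Newly made labeled cholesterol (m/z 372–379, 462–469) measured by GC-MS against cholestane and normalized to Bradford protein. % inhibition against untreated control fitted to a variable-slope sigmoid, bottom fixed at 0, giving IC50; BM 15.766 as reference.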

In data set [2] the test system is Yarrowia lipolytica. As to the kind of experiment: Antifungal activity against Yarrowia lipolytica DSM 1345 after 36 hrs by disc diffusion method. Type of data set: organism-based. Conditions: in vivo. Background: In agar diffusion tests the substance spreads into inoculated agar from a disc or well.
In data set [3] the test system is Saccharomyces cerevisiae. The data set can be described thus: Antifungal activity against Saccharomyces cerevisiae DSM 1333 after 36 hrs by disc diffusion method. It counts as organism-based. The settings on record: in vivo.
Data set [4] has as its system HL-60. The data set can be described thus: Cytotoxicity against human HL60 cells after 24 hrs by MTT assay. It counts as cell-based. The settings on record: HL-60, 24 h. Put shortly:
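MTT colorimetric assay on HL-60 promyelocytic leukemia cells (RPMI 1640, 10% FBS, no antibiotics, 37 °C, 5% CO2) as a preliminary screen for unspecific cytotoxicity; cisplatin as reference.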
In general terms: Tetrazolium assays rely on reduction of a dye to a coloured formazan, in cell work by metabolically active cells.

The nature of data set [5]: Antibacterial activity against Pseudomonas antimicrobica DSM 8361 after 36 hrs by disc diffusion method. Conditions: burkholderia gladioli.
Data set [6] relates to Nakaseomyces glabratus. The data set can be described thus: Antifungal activity against Candida glabrata DSM 11226 after 48 hrs. Type of data set: organism-based. The settings on record: in vivo. Put shortly:
(§1)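 MIC against the yeast strains determined according to DIN 58940-84; clotrimazole as positive control.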

Data set [7] is described as follows: Antifungal activity against Hyphopichia burtonii DSM 70663 after 36 hrs by disc diffusion method.
Data set [8] can be described thus: Antibacterial activity against Streptococcus entericus DSM 14446 after 36 hrs by disc diffusion method.
In data set [9] the test system is Nakaseomyces glabratus. As to the kind of experiment: Antifungal activity against Candida glabrata DSM 11226 after 36 hrs by disc diffusion method. Type of data set: organism-based. Conditions: in vivo.
In data set [10] the target is T2, 7-dehydrocholesterol reductase (Homo sapiens) (UniProt Q9UBM7).
T2 sequence (whole entry): T1 sequence (Q9UBM7 whole entry)
The data set can be described thus: Inhibition of 7-dehydrocholesterol reductase in human HL60 cells assessed as accumulation of 7-dehydrocholesterol at 1 uM after 24 hrs by GC/MS analysis. Type of data set: cell-based. The settings on record: HL-60. The method, boiled down:
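HL-60 cells (1 × 10⁶) in lipid-free HL-60 medium given inhibitor at 50 μM or 1 μM (ethanol blank) for 24 h at 37 °C, 5% CO2. Pellet saponified in 1 M NaOH, 1 h at 70 °C, then TBME microextraction with cholestane internal standard. GC-MS sterol pattern compared with blanks and with AY 9944 and BM 15.766 references.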

The test system of data set [11] is Yarrowia lipolytica. The data set can be described thus: Antifungal activity against Yarrowia lipolytica DSM 1345 after 48 hrs. Type of data set: organism-based. The settings on record: in vivo. Put shortly: as §1
A short description of data set [12]: Antibacterial activity against Staphylococcus equorum DSM 20675 after 36 hrs by disc diffusion method.
Data set [13] relates to Saccharomyces cerevisiae. The data set can be described thus: Antimicrobial activity against Saccharomyces cerevisiae DSM 1333 after 48 hrs. Type of data set: organism-based. Conditions: in vivo. Put shortly:
as §1

The subject of data set [14] is Escherichia coli. The data set can be described thus: Antibacterial activity against Escherichia coli DSM 426 after 36 hrs by disc diffusion method. Type of data set: organism-based. Conditions: in vivo.
A short description of data set [15]: Antifungal activity against Aspergillus brasiliensis DSM 1988 after 36 hrs by disc diffusion method.
Data set [16] concerns the target T2, 7-dehydrocholesterol reductase (Homo sapiens). As to the kind of experiment: Ratio of BM15.766 IC50 to compound IC50 for […]-mediated cholesterol biosynthesis in human HL60 cells. It counts as cell-based. Conditions: HL-60.

Active and inactive are the calls of the source. No cut-off for these calls is given here.

Take `O=C(O)c1ccc(CCN2CCN(C/C=C/c3ccc(Cl)cc3)CC2)cc1`: the concentration for half-maximal inhibition (IC50) – broadly, the concentration at which inhibition is half-maximal – in [1] is 500 nM.
Take `COc1cc2c(cc1O)CCN(CCc1ccc(OC)c(OC)c1)C2`: the figures for the half-maximal inhibitory concentration (IC50) in data set [1] and in data set [4] were 7300 nM and greater than 50000 nM, respectively. In addition, the Activity entry in data set [2] is “Non-toxic”; in data set [3] it was “Non-toxic”; in [5], “Non-toxic”; in data set [7] it was “Toxic”; in [8], “Non-toxic”; in data set [9] it was “Non-toxic”. Also, the Activity result in data set [12], in data set [14] and in data set [15] was “Non-toxic” throughout. Besides, the MIC in data set [6], in data set [11] and in data set [13] was greater than 20 µg/mL throughout. Also, in data set [10], the “7-DHCR inhibition (active/not active)” value is “Active”.
With `COc1cc2c(cc1O)CCN(CCc1ccc(Cl)cc1)C2`, the values for the half-maximal inhibitory concentration (IC50) in data set [1] and in [4] were 2.3 nM and greater than 50000 nM, respectively. Moreover, the Activity entry in [2], in [3], in [5], in data set [7], in data set [8] and in [9] was “Non-toxic” in each case. Also, the Activity entry in data set [12], in data set [14] and in [15] was “Non-toxic” each time. Moreover, the MIC in [6], in data set [11] and in data set [13] was greater than 20 µg/mL in each case. Besides, the “7-DHCR inhibition (active/not active)” value in [10] is “Active”. In [16], the Ratio IC50 was found to be 200.
On to `COc1cccc(CCN2CCc3cc(O)c(OC)cc3C2)c1`, for which the values for the half-maximal inhibitory concentration (IC50) in data set [1] and in data set [4] were 120 nM and greater than 50000 nM, respectively. The Activity entry in data set [2], in data set [3], in data set [5], in [7], in [8] and in data set [9] was “Non-toxic” each time. Besides, the Activity entry in data set [12], in data set [14] and in data set [15] was “Non-toxic” throughout. In addition, the MIC in [6], in data set [11] and in [13] was greater than 20 µg/mL throughout. The “7-DHCR inhibition (active/not active)” value in data set [10] is “Active”.
